From ChEMBL document CHEMBL1137088, “Distamycin analogues with enhanced lipophilicity: synthesis and antimicrobial activity” (2004) come the findings set out here.

Each structure is given as a SMILES string. Values after ≈ are worked out from the molar mass of the structure shown. Active and inactive are the calls of the source. The calls are words filed in the database; no cut-off is given here.

Assay [1] deals with Escherichia coli. Nature of the assay: Antibacterial activity against Escherichia coli NCTC 9001 strain. Type of assay: functional.
In assay [2] the test system is Staphylococcus aureus. Kind of assay: Antibacterial activity against MRSA PHLS M1 strain; na = not active. The assay is classed as functional, organism-based.
Assay [3] deals with Mycolicibacterium fortuitum. Nature of the assay: Antibacterial activity against Mycobacterium fortuitum NCTC 10394 strain. The assay is classed as functional.
The nature of assay [4]: Antibacterial activity against Enterobacter cloacae NCTC 10005 strain. Type of assay: functional.
The subject of another assay is Proteus vulgaris. Kind of assay: Antibacterial activity against Proteus vulgaris NCTC 4175 strain. The assay is classed as functional.
Assay [5] is described as follows: Antifungal activity against Candida albicans NCPF 3179 strain; na = not active. Type of assay: functional.
The subject of assay [6] is Enterococcus faecalis. Kind of assay: Antibacterial activity against Streptococcus faecalis NCTC 775 strain. The assay is classed as functional.
Assay [7] relates to Staphylococcus aureus. Nature of the assay: Antibacterial activity against Staphylococcus aureus NCTC 6571 strain. Type of assay: functional.
For another assay, the system named is Aspergillus niger. Nature of the assay: Antifungal activity against Aspergillus niger IMI17454 strain. The assay is classed as functional. The following applies: Aspergillus niger; read-out: MIC.
Another assay deals with Aspergillus nidulans. Kind of assay: Antifungal activity against Aspergillus nidulans CABI 0160037 strain. Type of assay: functional.
A further assay relates to Klebsiella aerogenes. Nature of the assay: Antibacterial activity against Klebsiella aerogenes WRL CN 345 strain. The assay is classed as functional, WRL CN 375. The settings on record: Klebsiella aerogenes, WRL CN 375; read-out: MIC.
The subject of assay [8] is Staphylococcus aureus. Nature of the assay: Antibacterial activity against methicillin-resistant Staphylococcus aureus (MRSA) PHLS M1 strain. Type of assay: functional. The essentials: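 Read-out is the minimum inhibitory concentration, reported in µM. Amoxycillin is tested alongside as the reference antibiotic.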
The test system of assay [9] is Enterococcus faecalis. Nature of the assay: Antibacterial activity against Streptococcus faecalis NCTC 775 strain; na = not active. Type of assay: functional, organism-based.
A further assay concerns Candida albicans. Kind of assay: Antifungal activity against Candida albicans NCPF 3179 strain. The assay is classed as functional. The settings on record: Candida albicans; read-out: MIC.
A further assay deals with Enterobacter cloacae. Nature of the assay: Antibacterial activity against Enterobacter cloacae NCTC 10005 strain. Type of assay: functional, organism-based.
Assay [10] deals with Escherichia coli. Nature of the assay: Antibacterial activity against Escherichia coli NCTC 9001 strain. Type of assay: functional, organism-based.
The test system of assay [11] is Staphylococcus aureus. Nature of the assay: Antibacterial activity against MRSA PHLS M1 strain. The assay is classed as functional.
Assay [12] is described as follows: Antibacterial activity against Proteus vulgaris NCTC 4175 strain; na = not active. Type of assay: functional.
Assay [13] concerns Enterococcus faecalis. Nature of the assay: Antibacterial activity against Streptococcus faecalis NCTC 775 strain=. Type of assay: functional.
In assay [14] the test system is Mycolicibacterium fortuitum. Nature of the assay: Antibacterial activity against Mycobacterium fortuitum NCTC 10394 strain=. Type of assay: functional.

Usually MIC stands for the lowest concentration found to suppress growth. Turning to `CC(C)CCn1cc(NC(=O)c2cc(NC=O)cn2C)cc1C(=O)Nc1cc(C(=O)NCCCN2CCN(C)CC2)n(C)c1`, the minimum inhibitory concentration (MIC) in the assay on Escherichia coli [1] was 140 µM (≈ 85.1 µg/mL); in [3], 69.3 µM (≈ 42.1 µg/mL); in [4] it was 140 µM (≈ 85.1 µg/mL); with Proteus vulgaris, 140 µM (≈ 85.1 µg/mL); with Enterococcus faecalis [6], 69.3 µM (≈ 42.1 µg/mL); in the assay on Staphylococcus aureus [7], 140 µM (≈ 85.1 µg/mL). Besides, the figures for the MIC in the assay on Aspergillus niger, against Aspergillus nidulans and with Klebsiella aerogenes were 140 µM (≈ 85.1 µg/mL), 69.3 µM (≈ 42.1 µg/mL) and 140 µM (≈ 85.1 µg/mL), respectively. Besides, the MIC result (in the assay with Staphylococcus aureus [2]; in [5]) was “inactive” throughout.
In the case of `CC(=O)Nc1cc(C(=O)Nc2cc(C(=O)Nc3cc(C(=O)NCCCN(C)C)n(C)c3)c(C)s2)n(C)c1`, the MIC in the assay on Escherichia coli [1] is 156 µM (≈ 82.3 µg/mL); against Staphylococcus aureus [8], 156 µM (≈ 82.3 µg/mL); in [3] it was 38.9 µM (≈ 20.5 µg/mL); in [4], 156 µM (≈ 82.3 µg/mL); in the assay on Proteus vulgaris, 156 µM (≈ 82.3 µg/mL); against Staphylococcus aureus [7], 78.5 µM (≈ 41.4 µg/mL). The MIC in the assay on Aspergillus niger turned out to be 156 µM (≈ 82.3 µg/mL); with Aspergillus nidulans, 38.9 µM (≈ 20.5 µg/mL); with Klebsiella aerogenes it was 156 µM (≈ 82.3 µg/mL); with Candida albicans, 156 µM (≈ 82.3 µg/mL). Further, the MIC result with Enterococcus faecalis [9] was “inactive”.
For the compound `CC(C)n1cc(NC(=O)c2cc(NC=O)cn2C)cc1C(=O)Nc1cc(C(=O)NCCCN2CCCC2)n(C)c1`, the MIC entry (in the assay with Escherichia coli [1]; in assay [5]) was “inactive” throughout. The MIC against Staphylococcus aureus [8] turned out to be 75.2 µM (≈ 41.4 µg/mL); in assay [3] it was 150 µM (≈ 82.6 µg/mL); in [4], 75.2 µM (≈ 41.4 µg/mL); against Proteus vulgaris, 150 µM (≈ 82.6 µg/mL); with Enterococcus faecalis [6], 75.2 µM (≈ 41.4 µg/mL); against Staphylococcus aureus [7], 150 µM (≈ 82.6 µg/mL). In addition, the results for the MIC in the assay on Aspergillus niger, in the assay with Aspergillus nidulans and in the assay on Klebsiella aerogenes were 150 µM (≈ 82.6 µg/mL), 150 µM (≈ 82.6 µg/mL) and 37.6 µM (≈ 20.7 µg/mL), respectively.
For the compound `Cn1cc(NC(=O)c2cc(NC(=O)c3cc(NC=O)cn3C)cn2C)cc1C(=O)NCCCN1CCCC1`, the MIC came out at 157 µM (≈ 82 µg/mL) in the assay on Escherichia coli [1]; 78.5 µM (≈ 41 µg/mL) in assay [3]; 157 µM (≈ 82 µg/mL) in assay [4]; 157 µM (≈ 82 µg/mL) against Proteus vulgaris; 1200 µM (≈ 627 µg/mL) in the assay on Staphylococcus aureus [7]; 157 µM (≈ 82 µg/mL) with Aspergillus niger. For the same compound, the MIC against Aspergillus nidulans, in the assay with Klebsiella aerogenes and in the assay with Candida albicans was 157 µM (≈ 82 µg/mL) in each case. Moreover, the MIC entry in the assay with Staphylococcus aureus [2] and in the assay on Enterococcus faecalis [9] was “inactive” throughout.
For `COc1ccc(CC(=O)Nc2cc(C(=O)Nc3cc(C(=O)Nc4cc(C(=O)NCCCN(C)C)n(C)c4)n(CCC(C)C)c3)n(C)c2)cc1`, the MIC entry (in the assay on Enterobacter cloacae; in the assay on Escherichia coli [10]; in [12]) was “inactive” in each case. Besides, the minimum inhibitory concentration (MIC) in assay [3] was 15.9 µM (≈ 10.7 µg/mL); in the assay with Staphylococcus aureus [11], 63.6 µM (≈ 42.8 µg/mL); in the assay on Enterococcus faecalis [6] it was 15.9 µM (≈ 10.7 µg/mL); in the assay with Staphylococcus aureus [7] it was 15.9 µM (≈ 10.7 µg/mL); in the assay with Aspergillus niger it was 15.9 µM (≈ 10.7 µg/mL); in the assay on Aspergillus nidulans it was 15.9 µM (≈ 10.7 µg/mL). Moreover, the MIC with Klebsiella aerogenes and in the assay with Candida albicans was 15.9 µM (≈ 10.7 µg/mL) each time.
With `COc1cccc(C(=O)Nc2nc(C(=O)Nc3cc(C(=O)Nc4cc(C(=O)NCCCN(C)C)n(C)c4)n(C)c3)c(C(C)C)s2)c1`, the MIC against Escherichia coli [1] worked out at 65.5 µM (≈ 42.5 µg/mL); against Staphylococcus aureus [8] it was 32.7 µM (≈ 21.2 µg/mL); in [3] it was 65.5 µM (≈ 42.5 µg/mL); in [4], 131 µM (≈ 85 µg/mL); with Proteus vulgaris, 65.5 µM (≈ 42.5 µg/mL); with Enterococcus faecalis [6], 32.7 µM (≈ 21.2 µg/mL). Also, the MIC in the assay on Staphylococcus aureus [7] came to 32.7 µM (≈ 21.2 µg/mL); in the assay with Aspergillus niger it was 131 µM (≈ 85 µg/mL); against Aspergillus nidulans, 131 µM (≈ 85 µg/mL); in the assay on Klebsiella aerogenes, 32.7 µM (≈ 21.2 µg/mL); in the assay with Candida albicans, 131 µM (≈ 85 µg/mL).
`COc1cccc(C(=O)Nc2cc(C(=O)Nc3cc(C(=O)Nc4cc(C(=O)NCCCN(C)C)n(C)c4)n(C)c3)n(C)c2)c1`: the MIC result (in the assay with Enterobacter cloacae; in the assay with Escherichia coli [10]; with Staphylococcus aureus [2]; in [5]; in [12]) was “inactive” each time. In addition, the MIC with Enterococcus faecalis [13] was 140 µM (≈ 84.4 µg/mL); in [14], 140 µM (≈ 84.4 µg/mL); against Staphylococcus aureus [7], 69.8 µM (≈ 42.1 µg/mL); with Aspergillus niger it was 140 µM (≈ 84.4 µg/mL); against Aspergillus nidulans, 69.8 µM (≈ 42.1 µg/mL); in the assay on Klebsiella aerogenes it was 140 µM (≈ 84.4 µg/mL).
